Assay results from ChEMBL document CHEMBL1955742, “Synthesis and SAR studies of phenanthroindolizidine and phenanthroquinolizidine alkaloids as potent anti-tumor agents” (2012).

Key:
Type in all cases: functional
A549 [1] = test: Antiproliferative activity against human A549 cells at 10^-6 mol/L after 72 hrs by MTT assay; conditions: A549, 72 h
A549 [2] = test: Antiproliferative activity against human A549 cells at 10^-8 mol/L after 72 hrs by MTT assay; conditions: A549, 72 h
HL-60 [3] = test: Antiproliferative activity against human HL60 cells at 10^-6 mol/L after 72 hrs by SRB assay; conditions: HL-60, 72 h
HL-60 [4] = test: Antiproliferative activity against human HL60 cells at 10^-7 mol/L after 72 hrs by SRB assay; conditions: HL-60, 72 h
HL-60 [5] = test: Antiproliferative activity against human HL60 cells at 10^-8 mol/L after 72 hrs by SRB assay; conditions: HL-60, 72 h
A549 [6] = test: Antiproliferative activity against human A549 cells at 10^-7 mol/L after 72 hrs by MTT assay; conditions: A549, 72 h
HL-60 [7] = test: Antiproliferative activity against human HL60 cells after 72 hrs by SRB assay; conditions: Homo sapiens, HL-60, 72 h
Procedure, shortened: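 HL60 human promyelocytic leukemia cells were seeded and grown for 24 h, then given compounds and cultured for another 72 h. Read-out was SRB, per the table footnote. GI50 was obtained by the Logit method from three or more independent experiments.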

A549 [8] = test: Antiproliferative activity against human A549 cells after 72 hrs by MTT assay; conditions: Homo sapiens, A549, 72 h
Procedure, shortened: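 A549 human lung adenocarcinoma epithelial cells were seeded and grown for 24 h, then exposed to compounds for a further 72 h. Proliferation was read by MTT, as assigned in the table footnote. GI50 was calculated by the Logit method from at least three independent experiments.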

GI50 (HL-60 [7]) [µM] | GI50 (A549 [8]) [µM] | SMILES | inhibition at 1 µM (A549 [1]) [%] | inhibition at 0.01 µM (A549 [2]) [%] | inhibition at 1 µM (HL-60 [3]) [%] | inhibition at 0.1 µM (HL-60 [4]) [%] | inhibition at 0.01 µM (HL-60 [5]) [%] | inhibition at 0.1 µM (A549 [6]) [%]
 |  | c1c2c(cc3c1c1c(c4cc5c(cc43)OCO5)CN3CCCC3C1)OCO2 (racemic) | 40.8 | 5.7 | 13.6 | 8.3 | 10.4 | 5.2
< 0.001 | 0.03 | COc1ccc2c3c(c4cc(OC)c(OC)cc4c2c1)CN1CCC[C@H]1[C@H]3O |  |  |  |  |  | 
< 0.001 | < 0.001 | COc1cc2c3c(c4cc(OC)c(OC)cc4c2cc1OC)CN1CCCC[C@@H]1C3 |  |  |  |  |  | 
 | 1.29 | COc1cc2c3c(c4cc(OC)c(OC)cc4c2cc1OC)[C@@H](O)[C@H]1CCCN1C3 | 68.9 | 12.3 | 76 | 37.1 | 12.7 | 31.3
0.5 | 0.9 | COc1ccc2c3c(c4cc(OC)c(OC)cc4c2c1)CN1CCCC[C@@H]1C3 |  |  |  |  |  | 
1.6 | 0.4 | COc1ccc2c3c(c4cc(OC)c(OC)cc4c2c1)[C@H](N)[C@@H]1CCCN1C3 |  |  |  |  |  | 
> 10 | > 10 | COc1cc2c3c(c4cc(OC)c(OC)cc4c2cc1OC)[C@H](NC(=O)C(C)(C)C)[C@@H]1CCCN1C3 |  |  |  |  |  | 
0.04 | 1 | COc1ccc2c3c(c4cc(OC)c(OC)cc4c2c1)[C@H](O)[C@@H]1CCCCN1C3 |  |  |  |  |  | 
< 0.001 | 0.4 | COc1ccc2c3c(c4cc(OC)c(OC)cc4c2c1)CN1CCCC[C@H]1[C@H]3O |  |  |  |  |  | 
 |  | COc1cc2c3c(c4cc5c(cc4c2cc1OC)OCO5)CC1CCCN1C3 (racemic) | 70.3 | 15.9 | 62.9 | 9.4 | 11.7 | 22.4
0.2 | 0.3 | COc1ccc2c3c(c4cc(OC)c(OC)cc4c2c1)C[C@@H]1CCCN1C3 [HYPOESTESTATIN 1] |  |  |  |  |  | 
1.2 | 1.5 | COc1ccc2c3c(c4cc(OC)c(OC)cc4c2c1)CN1CCC[C@H]1[C@H]3NC(C)=O |  |  |  |  |  | 
< 0.001 | 0.3 | COc1ccc2c3c(c4cc(OC)c(OC)cc4c2c1)CN1CCCC[C@@H]1[C@@H]3O |  |  |  |  |  | 
< 0.001 | 0.06 | COc1cc2c3c(c4cc(OC)c(OC)cc4c2cc1OC)CN1CCCC[C@H]1C3 |  |  |  |  |  | 
< 0.001 | 0.07 | COc1cc2c3c(c4cc(OC)c(OC)cc4c2cc1OC)[C@@H](O)[C@H]1CCCCN1C3 |  |  |  |  |  | 
0.1 | 0.04 | COc1cc2c3c(c4ccc(O)cc4c2cc1OC)CN1CCC[C@H]1C3 | 85.9 | 21.9 | 85.8 | 76.1 | 37.4 | 71.3
 |  | COc1cc2c3c(c4cc(OC)c(OC)cc4c2cc1OC)[C@H](O)[C@H]1CCCN1C3 | 17.9 | 5 | 27 | 16.1 | 12.1 | 5.6
0.05 | 0.05 | COc1ccc2c3c(c4cc(OC)c(OC)cc4c2c1)[C@H](NC(C)=O)[C@@H]1CCCN1C3 |  |  |  |  |  | 
0.3 | 1.1 | COc1cc2c3c(c4cc(OC)c(OC)cc4c2cc1OC)[C@H](N)[C@@H]1CCCN1C3 |  |  |  |  |  | 

SMILES | GI50 (HL-60 [7]) [µM] | GI50 (A549 [8]) [µM] | inhibition at 1 µM (A549 [1]) [%] | inhibition at 0.01 µM (A549 [2]) [%] | inhibition at 1 µM (HL-60 [3]) [%] | inhibition at 0.1 µM (HL-60 [4]) [%] | inhibition at 0.01 µM (HL-60 [5]) [%] | inhibition at 0.1 µM (A549 [6]) [%]
COc1cc2c3c(c4cc(OC)c(OC)cc4c2cc1OC)CN1CCCC1C3 (racemic) [(+/-)-TYLOPHORINE] | 0.1 | 1.3 | 72.3 | 6 | 71.3 | 40.5 | 14.9 | 61.4
COc1cc2c3c(c4cc(OC)c(OC)cc4c2cc1OC)CN1CCC[C@H]1C3 [(S)-TYLOPHORINE] | 0.01 | 0.7 |  |  |  |  |  | 
COc1ccc2c3c(c4cc(OC)c(OC)cc4c2c1)[C@@H](O)[C@H]1CCCN1C3 | > 10 | > 10 |  |  |  |  |  | 
